# Experimental data of several laboratories.
# Protocols differ between the studies behind these lines.
# JAK3: Tyrosine-protein kinase JAK3 (JAK3, Homo sapiens, UniProt P52333)
# JAK3 JH1: Tyrosine-protein kinase JAK3, JH1 (JAK3, Homo sapiens, UniProt P52333)
SMILES,target,effect on,mode,technique,concentration,quantity,result
CCCOc1ccc(OC)c(F)c1C(=O)c1ccc(C(=O)N[C@@H]2CNC[C@H]2NC(=O)c2ccc3[nH]ncc3c2)cc1,JAK3,enzyme activity,inhibitor,,10 µM,remaining activity,19%
CC(C)(C)c1nc2c(s1)c1nc(N)ncc1c1ccc(NS(=O)(=O)c3c(F)cccc3F)c(F)c12,JAK3,enzyme activity,inhibitor,radiometric,1 µM,remaining activity,100%
Cc1ccc(Nc2nccc(N(C)c3ccc4c(C)n(C)nc4c3)n2)cc1S(N)(=O)=O,JAK3,enzyme activity,inhibitor,,10 µM,inhibition,77%
Cn1nc(C(=O)NCc2ccc(C(=O)O)cc2)cc1-c1ccc2[nH]ccc2c1,JAK3 JH1,cell-free assay,,competition with immobilised ligand,0.1 µM,remaining binding,65%
COc1cc2ncnc(Nc3ccc(F)c(Cl)c3)c2cc1OCCCN1CCOCC1,JAK3,cell-free assay,,,0.5 µM,remaining signal,96.6%
CCN(CC)CCNC(=O)c1c(C)[nH]c(/C=C2\C(=O)Nc3ccc(F)cc32)c1C,JAK3,enzyme activity,inhibitor,,0.3 µM,inhibition,7%
COc1cc2nccc(Oc3ccc(NC(=O)c4c5n(n(-c6ccc(F)cc6)c4=O)CCCC5)cc3)c2cc1OC,JAK3,enzyme activity,inhibitor,,0.1 µM,inhibition,-18%
Cc1ccc(C(=O)Nc2ccc(CN3CCN(C)CC3)c(C(F)(F)F)c2)cc1C#Cc1cnc2cccnn12,JAK3,enzyme activity,inhibitor,,23.5 nM,remaining activity,14%
CCOc1cc(-c2nncn2C)ccc1Nc1ncc2cc(C)nc(NCC(C)(C)C)c2n1,JAK3,enzyme activity,inhibitor,FRET,1 µM,inhibition,< 15%
O=C(NCCCC1CCCCC1)c1ccc(CNC(=O)c2cnn(-c3ccccc3)c2C(F)(F)F)cc1,JAK3 JH1,cell-free assay,,competition with immobilised ligand,0.1 µM,remaining binding,100%
O=C(Nc1cnn(-c2csc(C(=O)NC3COC3)c2)c1)Nc1ccccc1Cl,JAK3,enzyme activity,inhibitor,,5 µM,remaining activity,102%
CNCc1ccccc1-c1csc([C@H](C)Nc2nc(C)nc3cc(OC)c(OC)cc23)c1,JAK3 JH1,cell-free assay,,competition with immobilised ligand,1 µM,remaining binding,99%
CCN(CC)c1ccc(C2=NNC(=O)CC2C)cc1[N+](=O)[O-] (stereo not shown),JAK3,enzyme activity,inhibitor,,10 µM,remaining activity,134%
CS(=O)(=O)Nc1cccc(-c2csc(NC(=O)CSc3nc4nccnc4c(=O)n3CCc3ccccc3)n2)c1,JAK3,enzyme activity,inhibitor,,10 µM,inhibition,1%
CCc1ccccc1C(=O)Nc1n[nH]c2c(C)c(F)c(C3C(C#N)=C(C)N(C)C(C)=C3C#N)cc12,JAK3 JH1,cell-free assay,,competition with immobilised ligand,1 µM,remaining binding,79%
CNC(=O)c1cc(Oc2ccc(NC(=O)Nc3ccc(Cl)c(C(F)(F)F)c3)cc2)ccn1,JAK3,cell-free assay,,,0.5 µM,remaining signal,99.4%
C=CC(=O)Nc1cc(Nc2nccc(Nc3cc(Cl)c(F)cc3C(C)(C)O)n2)c(OC)cc1N1CC[C@@H](N(C)C)C1,JAK3,enzyme activity,inhibitor,,1 µM,inhibition,24%
COc1cc2ncnc(Nc3ccc(Oc4ccccc4)cc3C)c2cc1OC,JAK3,enzyme activity,inhibitor,,1 µM,inhibition,-6%
O=C(O)c1cc(-c2ccc(C3CCNCC3)cc2)c2ccc(-c3ccc(C(F)(F)F)cc3)cc2c1,JAK3 JH1,cell-free assay,,competition with immobilised ligand,1 µM,remaining binding,100%
CN1CC(Oc2cnc(C#N)cc2-c2ccn3nc(NC(=O)C4CC4)cc3c2)C1,JAK3,enzyme activity,inhibitor,,1 µM,inhibition,15%
O=C(Nc1cnn(-c2csc(C(=O)NC3COC3)c2)c1)Nc1c(F)cccc1Cl,JAK3,enzyme activity,inhibitor,,5 µM,remaining activity,98.7%
N#CCCc1ccc2c(c1)-c1[nH]c3ccc([N+](=O)[O-])cc3c1CC(=O)N2,JAK3,cell-free assay,,,0.5 µM,remaining signal,101%
O=C(Nc1cnc(Oc2ccc(F)cc2)nc1)N1CCc2ncccc2[C@@H]1c1ccc(F)cc1,JAK3 JH1,cell-free assay,,competition with immobilised ligand,1 µM,remaining binding,91%
C[C@@H]1CCN(c2nccc(-c3cnn4ncccc34)n2)C1,JAK3 JH1,cell-free assay,,,1 µM,remaining signal,80%
CN(C)CC#Cc1ccc(OCCCc2sc(N3CCc4cccc(C(=O)Nc5nc6ccccc6s5)c4C3)nc2C(=O)O)c(F)c1,JAK3 JH1,cell-free assay,,competition with immobilised ligand,1 µM,remaining binding,58%
c1cnn2ncc(-c3ccnc(N4CCC45COC5)n3)c2c1,JAK3 JH1,cell-free assay,,,1 µM,remaining signal,68%
CC1=C(C#N)[C@@H](c2ccc3[nH]nc(C)c3c2)C(C#N)=C(c2ccc(Cl)cc2)N1,JAK3 JH1,cell-free assay,,competition with immobilised ligand,1 µM,remaining binding,100%
Cc1cc(NC(=O)c2cccc3cc(-c4cccc5[nH]nc(N)c45)ccc23)ccc1F,JAK3,enzyme activity,inhibitor,,0.1 µM,activity vs control,94%
